Apaf-1 inh: blocks human Apaf-1 apoptosome activity | reconstituted apoptosome caspase-3 activity, DEVD-Rh110 fluorescence | inhibition, % at 20 µM | O14727 | actives 0.71% (n = 330,000); active means inhibition of at least 40% at 20 µM;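 further: plate controls were DMSO wells for no effect and DEVD-CHO caspase inhibitor wells for full effect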
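Material: reconstituted apoptosome with Apaf-1, cytochrome c, caspase-9, procaspase-3, dATP; medium: pH 7.5 Hepes buffer with CHAPS, BSA, DTT; also added: cytochrome c and DEVD-Rh110 substrate; timing: 30 min plus 50 min, RT; signal: Rh110 fluorescence intensity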
PAFAH2 inh: PAFAH2 (human) inhibition. Q99487. inhibition, % at 3.39 µM. recombinant PAFAH2, FP-rhodamine activity probe, fluorescence polarization. actives 0.99% (n = 340,000);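 active means inhibition above the mean over all tested compounds plus 3 SD, cut at about 30% in these data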;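 further: inhibitors block probe labeling of enzyme so polarization drops; 0% = enzyme with DMSO and 100% = wells lacking PAFAH2 protein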
PAFAH1B2 FP inh: blocks human PAF acetylhydrolase 1b catalytic subunit 2 | inhibition, % at 3.39 µM | AID 492953 | actives 1.2% (n = 340,000) | recombinant PAFAH1B2, FP-rhodamine activity probe, fluorescence polarization;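 active means inhibition above the mean of all tested compounds plus 3 SD, cut at about 24% in these data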;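 further: 0% = enzyme with DMSO and 100% = wells lacking PAFAH1B2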
Target sequence (P68402 whole entry, looked up): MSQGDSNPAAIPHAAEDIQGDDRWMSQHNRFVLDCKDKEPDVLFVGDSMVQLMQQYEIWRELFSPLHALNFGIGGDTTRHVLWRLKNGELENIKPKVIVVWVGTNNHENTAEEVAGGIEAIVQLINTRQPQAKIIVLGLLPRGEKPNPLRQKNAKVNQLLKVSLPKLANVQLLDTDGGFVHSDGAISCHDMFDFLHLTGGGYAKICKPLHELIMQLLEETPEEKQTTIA
PAFAH1B3 FP inh: inhibitors of human PAFAH1B3 | AID 492972 | recombinant PAFAH1B3, FP-rhodamine probe, fluorescence polarization | inhibition, % at 3.39 µM | actives 0.28% (n = 340,000);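 active means inhibition above the screen-wide average of all tested compounds plus 3 SD, cut at about 25% in these data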;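 further: 0% = enzyme with DMSO only and 100% = wells lacking PAFAH1B3 protein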
Target sequence (Q15102 whole entry, looked up): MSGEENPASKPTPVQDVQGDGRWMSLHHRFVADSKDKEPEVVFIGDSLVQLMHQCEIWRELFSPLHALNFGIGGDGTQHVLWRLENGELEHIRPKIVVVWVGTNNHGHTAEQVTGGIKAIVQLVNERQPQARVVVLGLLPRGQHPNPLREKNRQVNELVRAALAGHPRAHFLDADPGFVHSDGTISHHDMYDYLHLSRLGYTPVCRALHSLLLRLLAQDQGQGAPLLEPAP
pPAFAH FP inh: inhibitors of human plasma PAF acetylhydrolase (pPAFAH); recombinant pPAFAH, FP-rhodamine probe fluorescence polarization; Q13093; actives 1.5% (n = 330,000); inhibition, % at 3.39 µM; AID 463082;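 active means inhibition above the mean inhibition across the screen plus 3 SD, cut at about 25% in these data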;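 further: inhibitors block binding of the rhodamine activity-based probe so polarization drops; 0% = enzyme with DMSO and 100% = wells lacking pPAFAH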
Active calls of the source: *; · = not tested or not shown. Rows were chosen to be rich in hits. Some 3.1% of all compounds tested hit in one or more screens of this group.

SMILES	Apaf-1 inh	PAFAH2 inh	PAFAH1B2 FP inh	PAFAH1B3 FP inh	pPAFAH FP inh
COc1cccc(/C=N/NC(=O)c2ccc3nc[nH]c3c2)c1O	-14.7	0.9	5.6	2.9	8.3
CCN(CC)S(=O)(=O)c1cc(C(=O)OCC(=O)Nc2c(F)cccc2F)ccc1F	9.1	28.5	0.4	7.4	32.5*
COc1ccc(Cl)cc1N=Cc1c(O)cc(C)oc1=O	-5.9	1.9	-0.5	12.4	0.5
Cc1ccc(S(=O)(=O)N2CCN(C(=O)c3cc4c(s3)CCCC4)CC2)cc1	25.1	4.9	1.6	8.1	2.0
Cc1oc2cc(Br)c(O)c(Br)c2c1-c1ccccc1	·	71.9*	16.1	-3.6	17.3
Cc1cccc(NS(=O)(=O)c2ccc3c(c2)CCC(=O)N3)c1	-0.6	-1.3	4.5	-2.6	27.9*
CCN(CC(=O)Nc1ccc(S(=O)(=O)N2CCCC2)cc1)CC(=O)Nc1ccccc1C(F)(F)F	15.8	3.6	11.6	7.1	-1.9
Cc1cccc2c(N=Nc3ccc(S(=O)(=O)Nc4cccc(Cl)c4)cc3[N+](=O)[O-])c(O)[nH]c12	11.0	7.8	26.1*	20.7	28.4*
CC(=O)c1ccc(N(C)C)c2c(N(C)C)cccc12	2.7	12.7	-1.5	3.2	6.2
COC(=O)c1[nH]c2cc(OC)ccc2c1NC(=O)CCN1CCCC(C)(C)C1	-15.7	-5.7	3.0	-3.7	4.7
CC(=O)N1N=C(c2ccc(C)cc2)OC1c1ccc(Br)cc1 (configuration not stated)	15.8	4.9	8.1	-2.5	2.5
Cn1cccc1-c1cc(C(=O)N/N=C/c2cc(Br)ccc2O)[nH]n1	17.7	0.3	7.9	8.5	30.1*
O=C(COc1cc(F)ccc1[N+](=O)[O-])NCC1CCCO1 (configuration not stated)	5.0	3.2	-2.1	-0.4	3.9
C/C(=N/NC(=O)CN1CCN(S(=O)(=O)c2ccc(C)cc2)CC1)c1cccc(O)c1	3.4	-5.2	25.2*	6.3	4.0
O=c1c2c([nH]c3ccc(Br)cc13)CCCC2	0.3	9.0	-0.1	0.8	2.4
Cc1ccc(S(=O)(=O)N/N=C/c2cccn2-c2ccc(Cl)cc2)cc1	2.1	0.1	53.5*	2.9	4.9
Cc1ccc(C2SCCN2C(=O)c2ccc([N+](=O)[O-])cc2)cc1 (configuration not stated)	-15.3	-6.0	24.5*	3.0	1.1
O=C(COC(=O)c1ccccc1SCC(=O)N1CCCC1)Nc1ccccc1C(F)(F)F	13.7	24.8	-4.0	11.7	1.7
Cc1nn(CC(=O)NNC(=S)NCC2CCCO2)c(C)c1Br (configuration not stated)	1.9	-1.4	4.7	5.8	27.8*
CC1=C/C(=C\c2ccc3c(c2)OCO3)C(=O)S1	11.8	2.5	-5.3	4.2	20.0
CC(C)(C)NC(=O)NC(=O)COC(=O)CCC1CCCC1	12.3	15.8	6.1	-1.4	30.9*
CC(=O)Oc1cc(O)c2c(=O)c(OC(C)=O)c(-c3ccc(OC(C)=O)c(OC(C)=O)c3)oc2c1	-1.2	37.5*	22.3	47.1*	30.6*
C=CCSc1nnc(NC(=O)CN2C(=O)NC3(CCCC3)C2=O)s1	10.7	4.8	1.0	-10.3	-9.8
Cc1ccc(C)c(N=Nc2ccc(O)c3ncccc23)c1	-8.0	-1.8	-1.8	6.7	26.6*
Cc1cc(C)cc(NC(=O)CSc2nc(=O)n3cc(C)ccc3n2)c1	1.7	8.6	4.0	2.1	24.9*
COc1cc([C@@H]2CC=C(C(=O)O)[C@H](c3ccccc3)N2S(=O)(=O)c2ccc(C)cc2)cc(OC)c1OC	9.8	4.1	2.8	4.2	0.1
O=C(COc1cccnc1[N+](=O)[O-])c1ccc(Cl)s1	35.0	18.4	3.5	8.5	30.5*
O=C(COC(=O)/C=C/c1cccc(Cl)c1)Nc1c(F)cccc1F	-2.7	2.3	0.8	2.1	0.7
CCCC1=Nc2cc(C(=O)NCCCN3CCOCC3)ccc2Sc2ccccc21	4.2	-2.1	4.4	5.3	17.8
CCOC(=O)C1CCN(C(=O)c2ccc(S(=O)(=O)Nc3ccccc3Cl)cc2)CC1	4.8	2.5	-1.9	5.1	·
